Data: ChEMBL document CHEMBL4425125, “Development of a Dual-Acting Antibacterial Agent (TNP-2092) for the Treatment of Persistent Bacterial Infections” (J Med Chem, 2016)
In brackets after ≈: the same amount, converted by molar mass.

Columns and labels:
Staphylococcus aureus [1] = experiment: Antimicrobial activity against Staphylococcus aureus isogenic forms expressing rpoB H481Y/gyrA S84L/parC S80F mutant by broth dilution method; type: functional
Procedure, shortened: (§1)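 MIC (μg/mL) on otherwise isogenic derivatives of S. aureus ATCC 29213 that carry the rifamycin-resistance allele rpoB H481Y and/or the quinolone-resistance alleles parC S80F and gyrA S84L. The wild-type parent is the reference strain. MICs were determined both by agar dilution and by broth dilution, tested side by side on the same panel.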

Staphylococcus aureus [2] = experiment: Antimicrobial activity against Staphylococcus aureus isogenic forms expressing gyrA S84L mutant by broth dilution method; type: functional; procedure, shortened: as §1
Staphylococcus aureus [3] = experiment: Antimicrobial activity against Staphylococcus aureus isogenic forms expressing gyrA S84L and parC S80F mutant by broth dilution method; type: functional; procedure, shortened: as §1
[4] = Plasma clearance in iv dosed dog; type: ADME, organism-based, Canis lupus familiaris
Staphylococcus aureus [5] = experiment: Antimicrobial activity against Staphylococcus aureus isogenic forms expressing rpoB H481Y/gyrA S84L/parC S80F mutant by agar dilution method; type: functional; procedure, shortened: as §1
[6] = Volume of distribution in iv dosed dog; settings: in vivo
Staphylococcus aureus [7] = tested on: Staphylococcus aureus
Staphylococcus aureus [8] = experiment: Antimicrobial activity against Staphylococcus aureus infected in rat […] model assessed as reduction in bacterial load in granuloma pouch fluid at 5 to 25 mg/kg, iv administered as single dose; type: functional
[9] = tested on: Staphylococcus epidermidis; experiment: Antimicrobial activity against methicillin-sensitive Staphylococcus epidermidis clinical isolates by broth dilution method; type: functional
[10] = Half life in iv dosed mouse plasma; type: ADME, organism-based
[11] = tested on: Staphylococcus epidermidis; experiment: Antimicrobial activity against methicillin-resistant Staphylococcus epidermidis clinical isolates by broth dilution method; type: functional; settings: Staphylococcus epidermidis
[12] = Half life in iv dosed rat plasma; type: ADME, organism-based
[13] = tested on: Staphylococcus epidermidis; experiment: Antimicrobial activity against Staphylococcus epidermidis infected in mouse skin abscess model; type: functional
[14] = Inhibition of wild type Staphylococcus aureus RNA polymerase assessed as reduction in RNA product formation
Staphylococcus aureus [15] = experiment: Antimicrobial activity against Staphylococcus aureus isogenic forms expressing rpoB H481Y and parC S80F mutant by agar dilution method; type: functional; procedure, shortened: as §1
Staphylococcus aureus [16] = experiment: Antimicrobial activity against Staphylococcus aureus isogenic forms expressing gyrA S84L and parC S80F mutant by agar dilution method; type: functional; procedure, shortened: as §1
Staphylococcus aureus [17] = experiment: Bactericidal activity against methicillin-resistant Staphylococcus aureus 67-0; type: functional
Staphylococcus aureus [18] = experiment: Antimicrobial activity against Staphylococcus aureus isogenic forms expressing rpoB H481Y mutant by agar dilution method; type: functional; procedure, shortened: as §1
Staphylococcus aureus [19] = experiment: Antimicrobial activity against wild type Staphylococcus aureus by broth dilution method; type: functional; procedure, shortened: as §1
[20] = target: DNA gyrase (Staphylococcus aureus) (UniProt P0A0K8+P20831)
Staphylococcus aureus [21] = experiment: Antimicrobial activity against Staphylococcus aureus isogenic forms expressing rpoB H481Y and gyrA S84L mutant by broth dilution method; type: functional; procedure, shortened: as §1
Staphylococcus aureus [22] = experiment: Antimicrobial activity against Staphylococcus aureus isogenic forms expressing parC S80F mutant by agar dilution method; type: functional; procedure, shortened: as §1
Staphylococcus aureus [23] = experiment: Antimicrobial activity against Staphylococcus aureus isogenic forms expressing rpoB H481Y and parC S80F mutant by broth dilution method; type: functional; procedure, shortened: as §1
Staphylococcus aureus [24] = experiment: Antimicrobial activity against Staphylococcus aureus isogenic forms expressing gyrA S84L mutant by agar dilution method; type: functional; procedure, shortened: as §1
[25] = Half life in iv dosed dog plasma; type: ADME, organism-based, Canis lupus familiaris
Staphylococcus aureus [26] = experiment: Antimicrobial activity against methicillin-resistant Staphylococcus aureus 67-0; type: functional
[27] = Volume of distribution in iv dosed dog; settings: in vivo; remark: listed apart in the source
Staphylococcus aureus [28] = experiment: Antimicrobial activity against methicillin-sensitive Staphylococcus aureus infected in mouse skin abscess model; type: functional
[29] = target: Topoisomerase IV (Staphylococcus aureus) (UniProt P0C1U9+P0C1S7)
[30] = target: DNA topoisomerase 2-alpha (Homo sapiens) (UniProt P11388)
Staphylococcus aureus [31] = experiment: Antimicrobial activity against methicillin-sensitive Staphylococcus aureus clinical isolates by broth dilution method; type: functional
Staphylococcus aureus [32] = experiment: Antimicrobial activity against Staphylococcus aureus isogenic forms expressing parC S80F mutant by broth dilution method; type: functional; procedure, shortened: as §1
Staphylococcus aureus [33] = experiment: Antimicrobial activity against Staphylococcus aureus isogenic forms expressing rpoB H481Y and gyrA S84L mutant by agar dilution method; type: functional; procedure, shortened: as §1
Streptococcus pyogenes [34] = experiment: Antimicrobial activity against Streptococcus pyogenes infected in mouse skin abscess model; type: functional
[35] = Inhibition of RIF-resistant Staphylococcus aureus RNA polymerase RpoB H481Y mutant assessed as reduction in RNA product formation
Staphylococcus aureus [36] = experiment: Antimicrobial activity against Staphylococcus aureus ATCC 29213 assessed as mutation preventive concentration
Staphylococcus aureus [37] = experiment: Antimicrobial activity against methicillin-resistant Staphylococcus aureus clinical isolates by broth dilution method; type: functional
Staphylococcus aureus [38] = experiment: Bactericidal activity against methicillin-sensitive Staphylococcus aureus 29213 infected in mouse macrophages assessed as induction of bacterial kill at 4 ug/ml in presence of 4 ug/ml rifampin after 24 hrs; type: functional
Streptococcus pyogenes [39] = experiment: Antimicrobial activity against Streptococcus pyogenes clinical isolates by broth dilution method; type: functional
[40] = tested on: Staphylococcus epidermidis; experiment: Antimicrobial activity against Staphylococcus epidermidis infected in rat central venous catheter infection model assessed as reduction in bacterial load; type: functional
Streptococcus pyogenes [41] = experiment: Antimicrobial activity against Streptococcus pyogenes infected in rat central venous catheter infection model assessed as reduction in bacterial load; type: functional
[42] = Plasma clearance in iv dosed rat; type: ADME, organism-based
[43] = Plasma clearance in iv dosed rabbit; type: ADME, organism-based, Oryctolagus cuniculus
Streptococcus agalactiae = experiment: Antimicrobial activity against Streptococcus agalactiae clinical isolates by broth dilution method; type: functional
Staphylococcus aureus [44] = experiment: Antimicrobial activity against wild type Staphylococcus aureus by agar dilution method; type: functional; procedure, shortened: as §1
Streptococcus pneumoniae = experiment: Antimicrobial activity against Streptococcus pneumoniae clinical isolates by broth dilution method; type: functional
Staphylococcus aureus [45] = experiment: Antimicrobial activity against methicillin-sensitive Staphylococcus aureus infected in rat central venous catheter infection model assessed as reduction in bacterial load; type: functional
Staphylococcus aureus [46] = experiment: […] activity against Staphylococcus aureus ATCC 29213 assessed as induction of bacterial kill at […] in presence of 1 ug/ml rifampin after 24 hrs
Staphylococcus aureus [47] = experiment: Antimicrobial activity against Staphylococcus aureus isogenic forms expressing rpoB H481Y mutant by broth dilution method; type: functional; procedure, shortened: as §1
[48] = Half life in iv dosed rabbit plasma; type: ADME, organism-based, Oryctolagus cuniculus
Staphylococcus aureus [49] = experiment: Antimicrobial activity against Staphylococcus aureus isogenic forms expressing parC S80F mutant; type: functional; procedure, shortened: as §1
Staphylococcus aureus [50] = experiment: Antimicrobial activity against Staphylococcus aureus isogenic forms expressing rpoB H481Y and parC S80F mutant; type: functional; procedure, shortened: as §1
Staphylococcus aureus [51] = experiment: Antimicrobial activity against Staphylococcus aureus isogenic forms expressing rpoB H481Y and gyrA S84L mutant; type: functional
Staphylococcus aureus [52] = experiment: Antimicrobial activity against Staphylococcus aureus isogenic forms expressing rpoB H481Y mutant; type: functional
Staphylococcus aureus [53] = experiment: Antimicrobial activity against Staphylococcus aureus isogenic forms expressing gyrA S84L mutant; type: functional
Staphylococcus aureus [54] = experiment: Antimicrobial activity against wild type Staphylococcus aureus; type: functional
Staphylococcus aureus [55] = experiment: Antimicrobial activity against Staphylococcus aureus isogenic forms expressing gyrA S84L and parC S80F mutant; type: functional; procedure, shortened: as §1
Staphylococcus aureus [56] = experiment: Antimicrobial activity against Staphylococcus aureus isogenic forms expressing rpoB H481Y/gyrA S84L/parC S80F mutant; type: functional; procedure, shortened: as §1

CO[C@H]1/C=C/O[C@@]2(C)Oc3c(C)c(O)c4c(O)c(c(/C=N/N5CCC(N(C)C6([C@@H]7CCN(c8c(F)cn9c(=O)c(C(=O)O)cc(C%10CC%10)c9c8C)C7)CC6)CC5)c(O)c4c3C2=O)NC(=O)/C(C)=C\C=C\[C@H](C)[C@H](O)[C@@H](C)[C@@H](O)[C@@H](C)[C@H](OC(C)=O)[C@@H]1C
MIC (Staphylococcus aureus [1]): 2 µg/mL (≈ 1.66 µM)
MIC (Staphylococcus aureus [2]): 0.015 µg/mL (≈ 0.0124 µM)
MIC (Staphylococcus aureus [3]): 0.015 µg/mL (≈ 0.0124 µM)
clearance [4]: 0.167 to 1.33 mL/min/kg
MIC (Staphylococcus aureus [5]): 0.25 µg/mL (≈ 0.207 µM)
Vd [6]: 0.09 to 0.17 L/kg
CC50 (Staphylococcus aureus [7]): 2700 nM
Activity (Staphylococcus aureus [8]): 1 - 3.4 log10CFU
MIC50 [9]: ≤ 0.008 µg/mL
MIC90 [9]: 0.008 µg/mL (≈ 0.00664 µM)
half-life [10]: 0.4 to 4.1 h
MIC50 [11]: 0.008 µg/mL (≈ 0.00664 µM)
MIC90 [11]: 0.5 µg/mL (≈ 0.415 µM)
half-life [12]: 0.4 to 4.1 h
ED50 [13]: 4.8 to 10.7 mg/kg
IC50 [14]: 34 nM
MIC (Staphylococcus aureus [15]): 0.06 µg/mL (≈ 0.0498 µM)
MIC (Staphylococcus aureus [16]): 0.008 µg/mL (≈ 0.00664 µM)
MBC (Staphylococcus aureus [17]): 0.5 µg/mL (≈ 0.415 µM)
MIC (Staphylococcus aureus [18]): 0.06 µg/mL (≈ 0.0498 µM)
MIC (Staphylococcus aureus [19]): 0.015 µg/mL (≈ 0.0124 µM)
CC50 [20]: 1500 nM
MIC (Staphylococcus aureus [21]): 0.5 µg/mL (≈ 0.415 µM)
MIC (Staphylococcus aureus [22]): 0.008 µg/mL (≈ 0.00664 µM)
MIC (Staphylococcus aureus [23]): 0.25 µg/mL (≈ 0.207 µM)
MIC (Staphylococcus aureus [24]): 0.008 µg/mL (≈ 0.00664 µM)
half-life [25]: 1.6 to 11.7 h
MIC (Staphylococcus aureus [26]): 0.008 µg/mL (≈ 0.00664 µM)
Vd [27]: 0.09 to 0.17 L/kg
ED50 (Staphylococcus aureus [28]): 1.4 to 3.8 mg/kg
CC50 [29]: 1700 nM
CC50 [30]: > 150000 nM
MIC50 (Staphylococcus aureus [31]): 0.008 µg/mL (≈ 0.00664 µM)
MIC90 (Staphylococcus aureus [31]): 0.015 µg/mL (≈ 0.0124 µM)
MIC (Staphylococcus aureus [32]): 0.015 µg/mL (≈ 0.0124 µM)
MIC (Staphylococcus aureus [33]): 0.12 µg/mL (≈ 0.0996 µM)
ED50 (Streptococcus pyogenes [34]): 4.8 to 10.7 mg/kg
IC50 [35]: > 25000 nM
Activity (Staphylococcus aureus [36]): 0.12 µg/mL
MIC50 (Staphylococcus aureus [37]): 0.015 µg/mL (≈ 0.0124 µM)
MIC90 (Staphylococcus aureus [37]): 0.015 µg/mL (≈ 0.0124 µM)
Activity (Staphylococcus aureus [38]): >99.9%
MIC (Streptococcus pyogenes [39]): 0.008 to 0.12 µg/mL (≈ 0.00664 to 0.0996 µM)
MIC50 (Streptococcus pyogenes [39]): 0.03 µg/mL (≈ 0.0249 µM)
MIC90 (Streptococcus pyogenes [39]): 0.12 µg/mL (≈ 0.0996 µM)
Activity [40]: >3.1 log10CFU
Activity (Streptococcus pyogenes [41]): >3.1 log10CFU
clearance [42]: 1.17 to 6 mL/min/kg
clearance [43]: 1.17 to 6 mL/min/kg
MIC (Streptococcus agalactiae): 0.06 to 2 µg/mL (≈ 0.0498 to 1.66 µM)
MIC50 (Streptococcus agalactiae): 0.12 µg/mL (≈ 0.0996 µM)
MIC90 (Streptococcus agalactiae): 0.25 µg/mL (≈ 0.207 µM)
MIC (Staphylococcus aureus [44]): 0.008 µg/mL (≈ 0.00664 µM)
MIC (Streptococcus pneumoniae): 0.06 to 0.25 µg/mL (≈ 0.0498 to 0.207 µM)
MIC50 (Streptococcus pneumoniae): 0.12 µg/mL (≈ 0.0996 µM)
MIC90 (Streptococcus pneumoniae): 0.12 µg/mL (≈ 0.0996 µM)
Activity (Staphylococcus aureus [45]): 2.8 - 3.4 log10CFU
Activity (Staphylococcus aureus [46]): >=99.9%
MIC (Staphylococcus aureus [47]): 0.12 µg/mL (≈ 0.0996 µM)
half-life [48]: 0.4 to 4.1 h

O=C(O)c1cn(C2CC2)c2cc(N3CCNCC3)c(F)cc2c1=O [CIPROFLOXACIN]
CC50 (Staphylococcus aureus [7]): 31000 nM
MBC (Staphylococcus aureus [17]): 16 µg/mL (≈ 48.3 µM)
CC50 [20]: 5000 nM
MIC (Staphylococcus aureus [49]): 2 µg/mL (≈ 6.04 µM)
CC50 [29]: 400 nM
CC50 [30]: > 150000 nM
MIC (Staphylococcus aureus [50]): 2 µg/mL (≈ 6.04 µM)

COc1c(N2CCNC(C)C2)c(F)cc2c(=O)c(C(=O)O)cn(C3CC3)c12 (centres undefined) [GATIFLOXACIN]
MIC (Staphylococcus aureus [51]): 0.12 µg/mL (≈ 0.32 µM)
CC50 (Staphylococcus aureus [7]): 13000 nM
CC50 [20]: 700 nM
MIC (Staphylococcus aureus [52]): 0.06 µg/mL (≈ 0.16 µM)
MIC (Staphylococcus aureus [49]): 0.25 µg/mL (≈ 0.666 µM)
MIC (Staphylococcus aureus [53]): 0.12 µg/mL (≈ 0.32 µM)
CC50 [29]: 200 nM
CC50 [30]: > 150000 nM
MIC (Staphylococcus aureus [50]): 0.25 µg/mL (≈ 0.666 µM)
MIC (Staphylococcus aureus [54]): 0.06 µg/mL (≈ 0.16 µM)
MIC (Staphylococcus aureus [55]): 8 µg/mL (≈ 21.3 µM)
MIC (Staphylococcus aureus [56]): 8 µg/mL (≈ 21.3 µM)
